# Assay results as given in ChEMBL document CHEMBL1123100, “Angiotensin converting enzyme inhibitors: 1,5-benzothiazepine derivatives” (J Med Chem, 1985).
# Tests used:
# [1] = molecular target: T1, Angiotensin-converting enzyme (Rattus norvegicus, UniProt P47820); assay: Inhibition of Angiotensin I converting enzyme in rat
# T1 sequence (P47820 whole entry): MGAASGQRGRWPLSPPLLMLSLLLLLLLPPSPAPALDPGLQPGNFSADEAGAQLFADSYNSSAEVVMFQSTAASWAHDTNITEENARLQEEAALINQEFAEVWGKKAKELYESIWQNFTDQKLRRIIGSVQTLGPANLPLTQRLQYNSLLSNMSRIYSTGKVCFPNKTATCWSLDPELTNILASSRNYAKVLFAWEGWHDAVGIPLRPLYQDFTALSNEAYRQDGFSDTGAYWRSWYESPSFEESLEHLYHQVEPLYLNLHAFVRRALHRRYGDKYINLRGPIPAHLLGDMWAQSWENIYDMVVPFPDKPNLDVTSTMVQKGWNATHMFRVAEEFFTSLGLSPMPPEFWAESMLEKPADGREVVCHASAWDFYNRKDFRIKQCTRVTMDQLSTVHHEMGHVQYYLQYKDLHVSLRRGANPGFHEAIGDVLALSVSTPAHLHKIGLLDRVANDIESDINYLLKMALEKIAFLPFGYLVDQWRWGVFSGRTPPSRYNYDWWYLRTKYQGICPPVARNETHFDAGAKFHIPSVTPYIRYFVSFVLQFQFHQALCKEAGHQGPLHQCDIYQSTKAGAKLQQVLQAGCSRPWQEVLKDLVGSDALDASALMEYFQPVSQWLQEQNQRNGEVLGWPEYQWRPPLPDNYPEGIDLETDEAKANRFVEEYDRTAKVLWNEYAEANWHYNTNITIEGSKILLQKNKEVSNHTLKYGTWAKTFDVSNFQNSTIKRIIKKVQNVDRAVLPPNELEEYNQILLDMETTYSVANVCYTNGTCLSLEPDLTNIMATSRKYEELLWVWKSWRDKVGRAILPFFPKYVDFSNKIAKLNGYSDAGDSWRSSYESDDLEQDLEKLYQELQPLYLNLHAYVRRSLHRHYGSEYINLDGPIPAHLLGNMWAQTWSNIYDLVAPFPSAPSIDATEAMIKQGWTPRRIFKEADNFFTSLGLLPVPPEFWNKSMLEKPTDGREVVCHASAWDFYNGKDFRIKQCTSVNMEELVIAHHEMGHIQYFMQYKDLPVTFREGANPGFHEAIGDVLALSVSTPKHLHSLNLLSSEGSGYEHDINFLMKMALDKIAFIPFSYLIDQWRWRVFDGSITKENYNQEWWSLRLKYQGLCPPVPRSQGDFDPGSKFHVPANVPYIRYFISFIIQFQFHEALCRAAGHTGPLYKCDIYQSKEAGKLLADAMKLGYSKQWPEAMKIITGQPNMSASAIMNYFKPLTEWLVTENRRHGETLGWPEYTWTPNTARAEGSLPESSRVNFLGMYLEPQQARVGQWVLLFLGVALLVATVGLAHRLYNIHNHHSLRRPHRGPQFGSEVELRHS
# Rattus norvegicus [2] = assay: Percent inhibition of angiotensin I (AI) pressor response after intravenous administration (dose of 0.05 mg/kg)to conscious normotensive rats; type: functional
# Procedure, shortened: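 Angiotensin I pressor response measured in conscious normotensive rats, 15 min after intravenous dosing of test compound; value is percent inhibition of the pressor response.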
# Rattus norvegicus [3] = assay: Percent inhibition of angiotensin I (AI) pressor response after oral administration (dose of 1.0 mg/kg) to conscious normotensive rats; type: functional
# Procedure, shortened: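 Angiotensin I pressor response measured in conscious normotensive rats, 1 h after oral dosing of test compound; value is percent inhibition of the pressor response.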
# Rattus norvegicus [4] = assay: The maximal change in blood pressure recorded during the 4-day test period in spontaneously hypertensive rats (SHR) after oral administration; type: functional
IC50 [1],SMILES,inhibition in vivo at 0.05 mg/kg (Rattus norvegicus [2]),inhibition in vivo at 1 mg/kg (Rattus norvegicus [3]),Max delta BP (Rattus norvegicus [4])
8000 nM,CCOC(=O)C(CCc1ccccc1)N[C@H]1CSc2ccccc2N(CC(=O)O)C1=O (stereo partly specified),–,–,–
2200 nM,CCOC(=O)C(CCc1ccccc1)NC1CSc2ccccc2N(CC(=O)O)C1=O.Cl (stereo in doubt; 14c),75%,39%,-35 mmHg
430 nM,CCOC(=O)CN1C(=O)[C@@H](NC(CCc2ccccc2)C(=O)OCC)CCc2ccccc21 (stereo partly specified),77%,88%,-76 mmHg
9.8 nM,O=C(O)CN1C(=O)[C@@H](NC(CCc2ccccc2)C(=O)O)CSc2ccccc21 (stereo partly specified),–,–,–
2.9 nM,O=C(O)CN1C(=O)[C@@H](N[C@@H](CCc2ccccc2)C(=O)O)CSc2ccccc21,–,–,–
5.9 nM,O=C(O)CN1C(=O)[C@@H](NC(CCc2ccccc2)C(=O)O)C[S+]([O-])c2ccccc21 (stereo partly specified),–,–,–
860 nM,CCOC(=O)C(CCc1ccccc1)NC1CSc2ccccc2N(CC(=O)O)C1=O (stereo in doubt; 14a),–,–,–
1.7 nM,O=C(O)CN1C(=O)[C@@H](NC(CCc2ccccc2)C(=O)O)CCc2ccccc21 (stereo partly specified),–,–,–
240 nM,O=C(O)CN1C(=O)[C@@H](N[C@H](CCc2ccccc2)C(=O)O)CSc2ccccc21,–,–,–
2900 nM,O=C(O)CN1C(=O)[C@@H](NC(CCc2ccccc2)C(=O)O)CS(=O)(=O)c2ccccc21 (stereo partly specified),–,–,–
